Measurements gathered from unrelated publications.
Lines come from different studies, so protocols differ.
Target: Tyrosine-protein kinase ZAP-70 (ZAP70, Homo sapiens, UniProt P43403)
Sequence (P43403 1-619, as in one of the studies): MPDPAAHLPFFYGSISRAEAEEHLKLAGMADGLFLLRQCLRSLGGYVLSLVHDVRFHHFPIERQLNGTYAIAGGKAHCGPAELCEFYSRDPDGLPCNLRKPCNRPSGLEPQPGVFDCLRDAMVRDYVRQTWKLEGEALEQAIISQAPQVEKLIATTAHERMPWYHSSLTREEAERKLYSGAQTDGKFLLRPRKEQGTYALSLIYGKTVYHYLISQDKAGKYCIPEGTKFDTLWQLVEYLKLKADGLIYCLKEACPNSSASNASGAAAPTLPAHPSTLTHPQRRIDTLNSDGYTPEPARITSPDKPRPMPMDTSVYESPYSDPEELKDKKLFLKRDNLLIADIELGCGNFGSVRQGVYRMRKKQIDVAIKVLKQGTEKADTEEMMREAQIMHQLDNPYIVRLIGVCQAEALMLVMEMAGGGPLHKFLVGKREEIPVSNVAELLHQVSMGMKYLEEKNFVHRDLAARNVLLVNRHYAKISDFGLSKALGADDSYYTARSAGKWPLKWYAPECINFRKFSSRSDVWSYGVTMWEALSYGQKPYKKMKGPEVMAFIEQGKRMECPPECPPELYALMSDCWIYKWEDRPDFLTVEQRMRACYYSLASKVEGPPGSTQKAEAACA

SMILES | observed | method | tested at | remaining binding [%]
C[C@@H]1CN(c2ccc3ncc(-c4ccc5[nH]nc(C6CC6)c5c4)n3n2)C[C@H](C)O1 | binding | competition with immobilised ligand | 0.5 µM | 100
C[C@@H](c1ccc(-n2cnc3c(N)ncnc32)cc1)N1CCc2nn(C)c(Cc3ccccc3)c2C1=O | binding | competition with immobilised ligand | 0.1 µM | 94
Cc1cnc(Nc2ccc(C(=O)N3CCC(N4CCCC4)CC3)cc2)nc1-c1cc2ccccc2s1 | binding | competition with immobilised ligand | 1 µM | 46
c1cncc(-c2cccc(Nc3nccc(NC4CCCCC4)n3)c2)c1 | binding | competition with immobilised ligand | 10 µM | 91
COc1ccnn2ncc(-c3ccnc(N(C)C)n3)c12 | binding | – | 1 µM | 86
C[C@@H](c1cccc(C#N)c1)n1cc(Cl)cc(C(N)=O)c1=N | cell-free assay | competition with immobilised ligand | 1 µM | 84
N[C@H]1CCN(c2nccc(-c3cnn4ncccc34)n2)C1 | binding | – | 1 µM | 100
CSc1cccnc1N1CCN(Cc2nc3ccccc3[nH]2)CC1 | cell-free assay | competition with immobilised ligand | 1 µM | 99
C[C@@H]1CCN(c2nccc(-c3cnn4ncccc34)n2)C1 | binding | – | 1 µM | 75
CCOC(=O)c1cc2cc(-c3cc(C(=O)NCc4ccc(C(=O)O)cc4)nn3C)ccc2[nH]1 | cell-free assay | competition with immobilised ligand | 0.1 µM | 98
O=C(NCCCN1CCOCC1)c1ccc(Nc2nccc(-c3cc4ccccc4s3)n2)cc1 | binding | competition with immobilised ligand | 1 µM | 69
Nc1ncc2c(n1)-c1c([nH]c3ccc(C#CC4CC4)cc13)CCCC2 | binding | competition with immobilised ligand | 1 µM | 92
COc1cnc(Nc2cccc(S(N)(=O)=O)c2)nc1N1CCN(c2ccccc2)C(=O)C1 | binding | competition with immobilised ligand | 1 µM | 43
CN(C)c1ncnc(-c2ccc3nc(Nc4cc(CN5CCN(C(=O)CC(F)(F)F)CC5)ccn4)[nH]c3c2)c1Cl | cell-free assay | competition with immobilised ligand | 1 µM | 100
CN(C)c1ncc(F)c(-c2cnn3ncccc23)n1 | binding | – | 1 µM | 79
Cc1cc(-n2nc(Cc3cc(F)cc(C(F)(F)F)c3)nc2C)ccc1C(N)=O | cell-free assay | competition with immobilised ligand | 1 µM | 82
CN(C)c1nccc(-c2cnn3ncccc23)n1 | binding | – | 1 µM | 72
